Data on 15 compounds can be found in ChEMBL document CHEMBL1127567, “Retro-binding tripeptide thrombin active-site inhibitors: discovery, synthesis, and molecular modeling” (J Med Chem, 1994).

The target of assay [1] is T1, Prothrombin (Homo sapiens, UniProt P00734). The assay can be described thus: In vitro activity against thrombin with 10 uM substrate s-2238 (D-Phe-Pip-Arg-pNA).
Assay [2] concerns the target T1, Prothrombin. The assay can be described thus: In vitro activity against thrombin was determined.
For assay [3], the target named is Coagulation factor X (Homo sapiens, UniProt P00742). The assay can be described thus: In vitro activity against Factor Xa was determined.
For assay [4], the target named is T2, Plasminogen (Homo sapiens, UniProt P00747). As to the kind of experiment: In vitro activity against […] was determined.
The target of assay [5] is Serine protease 1 (Homo sapiens, UniProt P07477). As to the kind of experiment: In vitro activity against trypsin was determined.
The target of assay [6] is T2, Plasminogen. As to the kind of experiment: In vitro activity against plasmin was determined.
Assay [7] has as its target T1, Prothrombin. As to the kind of experiment: In vitro activity against thrombin was determined, using a 10 uM substrate s-2238 (D-Phe-Pip-Arg-pNA); 20-30. A digest of the protocol:
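Human α-thrombin (0.1 unit/mL) preincubated with inhibitor for 3 min at room temperature in pH 7.4 buffer (30 mM HEPES, 145 mM NaCl, 5 mM KCl, 1 mg/mL PEG-8000). […] Absorbance change at 405 nm followed kinetically. Values are means of at least triplicate determinations.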

Square brackets hold non-standard residues; d marks the D form. Peptide text beside a SMILES is read from it. Phe(ol) = N[C@H](CO)Cc1ccccc1; Ahp = NCCCCCCC(=O)O; Ahx = NCCCCCC(=O)O; Ava = NCCCCC(=O)O; GABA = NCCCC(=O)O

Coagulation factor X, sequence (P00742 41-179 limits assumed): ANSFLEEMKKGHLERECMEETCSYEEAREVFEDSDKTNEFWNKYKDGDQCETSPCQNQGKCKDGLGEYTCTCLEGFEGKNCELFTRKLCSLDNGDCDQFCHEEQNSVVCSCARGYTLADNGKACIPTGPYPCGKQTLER
Coagulation factor X, sequence (P00742 235-488 limits assumed): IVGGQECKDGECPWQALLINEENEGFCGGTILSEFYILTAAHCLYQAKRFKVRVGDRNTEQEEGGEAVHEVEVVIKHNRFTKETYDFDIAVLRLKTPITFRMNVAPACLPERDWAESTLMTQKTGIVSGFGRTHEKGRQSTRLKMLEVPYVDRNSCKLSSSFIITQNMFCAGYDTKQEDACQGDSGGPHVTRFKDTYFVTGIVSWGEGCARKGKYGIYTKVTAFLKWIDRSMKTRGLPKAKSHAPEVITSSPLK
T2 sequence (P00747 97-580 limits assumed): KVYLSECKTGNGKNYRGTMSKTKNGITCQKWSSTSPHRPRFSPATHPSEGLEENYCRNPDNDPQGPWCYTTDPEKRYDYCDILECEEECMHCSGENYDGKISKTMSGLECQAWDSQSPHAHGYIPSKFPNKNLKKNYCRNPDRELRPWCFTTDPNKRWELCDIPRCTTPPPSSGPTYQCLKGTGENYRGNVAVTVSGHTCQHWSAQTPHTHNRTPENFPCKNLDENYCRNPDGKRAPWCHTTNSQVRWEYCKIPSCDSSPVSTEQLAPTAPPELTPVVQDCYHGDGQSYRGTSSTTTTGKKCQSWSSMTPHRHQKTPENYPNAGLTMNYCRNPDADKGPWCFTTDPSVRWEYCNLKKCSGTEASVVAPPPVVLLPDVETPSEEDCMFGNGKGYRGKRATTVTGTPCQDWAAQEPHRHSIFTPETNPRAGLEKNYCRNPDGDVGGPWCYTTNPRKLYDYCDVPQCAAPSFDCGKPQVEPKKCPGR
T2 sequence (P00747 581-810 limits assumed): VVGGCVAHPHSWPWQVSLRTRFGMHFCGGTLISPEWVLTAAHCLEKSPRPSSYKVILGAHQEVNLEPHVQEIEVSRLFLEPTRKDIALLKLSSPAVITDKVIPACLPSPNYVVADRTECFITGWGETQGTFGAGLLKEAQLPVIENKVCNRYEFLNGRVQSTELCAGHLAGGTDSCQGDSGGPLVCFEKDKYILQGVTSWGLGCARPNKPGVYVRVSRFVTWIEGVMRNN
Serine protease 1, sequence (P07477 whole entry): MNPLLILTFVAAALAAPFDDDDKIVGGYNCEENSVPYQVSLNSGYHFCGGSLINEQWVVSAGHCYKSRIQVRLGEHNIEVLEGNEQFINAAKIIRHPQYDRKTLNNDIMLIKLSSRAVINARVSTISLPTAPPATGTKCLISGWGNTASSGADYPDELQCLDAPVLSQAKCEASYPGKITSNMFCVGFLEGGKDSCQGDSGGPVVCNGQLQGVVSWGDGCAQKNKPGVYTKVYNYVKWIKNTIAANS

For `CC(C)C[C@H](NC(=O)[C@@H](N)Cc1ccccc1)C(=O)N[C@@H](CC1CCCCC1)[C@@H](O)c1nccs1`, in assay [1], the IC50 (as a rule, the concentration that inhibits the measured activity by half) was above 530 µM. On the same count and under the same terms, next, `COC(=O)[C@H](Cc1ccccc1)NC(=O)[C@H](CC(C)C)NC(=O)[C@H](Cc1ccccc1)NC(=O)CCCN` (H-[GABA]FLF-OMe): above 300 µM. Compound `COC(=O)[C@H](Cc1ccccc1)NC(=O)[C@H](CC(C)C)NC(=O)[C@H](Cc1ccccc1)NC(=O)CCCCNC(=N)N` showed an IC50 in assay [1] of 154 µM. In assay [1], `CC(C)C[C@H](NC(=O)[C@H](Cc1ccccc1)NC(=O)CCCCCN)C(=O)N[C@@H](CC1CCCCC1)[C@@H](O)c1nccs1` registered an IC50 of 7.5 µM. The same measure, in the same setting: next, `COC(=O)[C@H](Cc1ccccc1)NC(=O)[C@H](CC(C)C)NC(=O)[C@H](Cc1ccccc1)NC(=O)CCCNC(=N)N`: 1.41 µM. On to `CN[C@H](Cc1ccccc1)C(=O)N1CCC[C@H]1C(=O)N[C@H](C=O)CCCN=C(N)N`, for which the IC50 in assay [2] was determined as 0.008 µM; in assay [3], 4 µM; in assay [4] it was 0.23 µM; in assay [5] it was 0.008 µM. As to `CC(C)C[C@H](NC(=O)[C@H](Cc1ccccc1)NC(=O)CCCN=C(N)N)C(=O)N[C@@H](CC1CCCCC1)[C@@H](O)c1nccs1`, the IC50 in assay [3] amounted to 6 µM; in assay [6], 143 µM.

The compound `COC(=O)[C@H](Cc1ccccc1)NC(=O)[C@H](CC(C)C)NC(=O)[C@H](Cc1ccccc1)NC(=O)CCCCCN` (H-[Ahx]FLF-OMe) displayed an IC50 in assay [1] of 80 µM. The compound `COC(=O)C(O)[C@H](CCCCN)NC(=O)[C@@H]1CCCN1C(=O)[C@@H](Cc1ccccc1)NC(=O)CCCCCN` (some centres undefined) registered an IC50 in assay [1] of 17.6 µM. The same measure, in the same setting: next, `COC(=O)[C@H](Cc1ccccc1)NC(=O)[C@H](CC(C)C)NC(=O)[C@H](Cc1ccccc1)NC(=O)CCCCN` (H-[Ava]FLF-OMe): 57.1 µM; `CC(C)C[C@H](NC(=O)[C@H](Cc1ccccc1)NC(=O)CCCCN)C(=O)N[C@H](CO)Cc1ccccc1` (H-[Ava]FL[Phe(ol)]): 100 µM; `COC(=O)[C@H](Cc1ccccc1)NC(=O)[C@H](CC(C)C)NC(=O)[C@H](Cc1ccccc1)NC(=O)CCCCCCN` (H-[Ahp]FLF-OMe): 330 µM. Still for that read-out and setting: next, `COC(=O)[C@H](Cc1ccccc1)NC(=O)[C@H](CC(C)C)NC(=O)[C@@H](N)Cc1ccccc1` (H-Phe-Leu-Phe-OMe): above 333 µM. On to `COC(=O)C(O)[C@H](CCCCN)NC(=O)[C@@H]1CCCN1C(=O)[C@H](N)Cc1ccccc1` (some centres undefined), for which the IC50 in assay [7] came to 30 µM. This lies in the double-digit micromolar range. In the case of `COC(=O)[C@H](Cc1ccccc1)NC(=O)[C@H](CC(C)C)NC(=O)[C@H](Cc1ccccc1)NC(=O)CCCCCNC(=N)N`, in assay [1], the IC50 was above 200 µM.
